# Experimental data published in publication PMC3034256 (Chemistry & biology, 2011).
# Several values for one entry are separate records, joined by “and”; a condition that tells them apart may be missing. Equal values may be shown once.
# What was measured:
# [1] = test system: human primary T-cell; conditions: ref Shim et al., 2002; cited from earlier work
# [2] = test system: macrophage progenitor cells expressing MIEG3, wild-type SHP2, or SHP2/E76K; assay: GM-CSF induced ERK1/2 activation in macrophage progenitors; type: cell-based; conditions: 2 µM for 2 hours, GM-CSF 50 ng/mL for 60 minutes
# Outline: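 Bone marrow low-density mononuclear cells were transduced (empty vector, wild-type SHP2 or SHP2/E76K), EGFP-sorted and grown 5 days in M-CSF 100 ng/mL to give macrophage progenitors. These were serum- and growth factor-starved 16 h, pretreated 2 h with DMSO or 2 µM test compound, then left unstimulated or given GM-CSF 50 ng/mL for 60 min. Extracts were immunoblotted for phospho-ERK1/2 and total ERK1/2.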
# [3] = target: T1, HePTP (Homo sapiens, UniProt P35236); assay: PTP-catalyzed pNPP hydrolysis, HePTP; type: biochemical
# T1 sequence (P35236 1-360): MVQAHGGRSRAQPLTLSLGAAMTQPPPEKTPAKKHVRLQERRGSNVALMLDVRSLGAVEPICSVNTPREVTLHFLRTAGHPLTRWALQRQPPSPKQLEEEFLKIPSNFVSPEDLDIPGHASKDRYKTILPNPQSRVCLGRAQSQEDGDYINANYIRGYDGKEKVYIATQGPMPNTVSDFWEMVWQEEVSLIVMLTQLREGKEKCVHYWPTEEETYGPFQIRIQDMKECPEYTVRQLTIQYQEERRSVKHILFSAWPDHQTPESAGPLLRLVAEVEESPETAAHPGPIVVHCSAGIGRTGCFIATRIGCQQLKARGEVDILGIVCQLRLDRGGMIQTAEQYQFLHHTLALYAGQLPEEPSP
# Outline: (§1)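 pNPP hydrolysis was run at 25 °C in 50 mM 3,3-dimethylglutarate, pH 7.0, 1 mM EDTA, ionic strength 0.15 M (NaCl). pNPP was fixed at each enzyme's experimentally determined Km, and reactions were started with enzyme. They were quenched with NaOH and corrected with no-enzyme controls. p-Nitrophenol was read at 405 nm. IC50 was fitted from AI/A0 = IC50/(IC50+[I]).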
# [4] = test system: PP1; conditions: biochemical assays; cited from earlier work
# [5] = target: T2, Cdc14A (Homo sapiens, UniProt Q9UNH5); assay: PTP-catalyzed pNPP hydrolysis, Cdc14A; type: biochemical
# T2 sequence (Q9UNH5 1-594): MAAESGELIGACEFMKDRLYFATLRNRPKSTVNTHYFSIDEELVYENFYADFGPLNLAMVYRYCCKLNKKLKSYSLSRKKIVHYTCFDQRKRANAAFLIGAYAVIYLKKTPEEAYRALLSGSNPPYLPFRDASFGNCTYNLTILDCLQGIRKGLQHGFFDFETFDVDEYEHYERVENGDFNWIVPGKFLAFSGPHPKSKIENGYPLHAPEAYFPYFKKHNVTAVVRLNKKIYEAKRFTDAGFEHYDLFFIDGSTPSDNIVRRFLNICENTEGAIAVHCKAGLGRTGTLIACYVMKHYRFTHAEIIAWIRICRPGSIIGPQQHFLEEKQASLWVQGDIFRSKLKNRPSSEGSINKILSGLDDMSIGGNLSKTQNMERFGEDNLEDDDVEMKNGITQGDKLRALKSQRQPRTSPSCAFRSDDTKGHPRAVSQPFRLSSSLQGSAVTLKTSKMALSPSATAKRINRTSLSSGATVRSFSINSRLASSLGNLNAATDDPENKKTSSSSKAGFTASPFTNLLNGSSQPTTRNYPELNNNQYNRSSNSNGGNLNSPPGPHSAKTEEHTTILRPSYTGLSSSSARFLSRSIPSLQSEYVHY
# Outline: as §1
# [6] = target: PTPα (Homo sapiens, UniProt P18433); assay: PTP-catalyzed pNPP hydrolysis, PTPα; type: biochemical
# PTPα, sequence (P18433 20-802): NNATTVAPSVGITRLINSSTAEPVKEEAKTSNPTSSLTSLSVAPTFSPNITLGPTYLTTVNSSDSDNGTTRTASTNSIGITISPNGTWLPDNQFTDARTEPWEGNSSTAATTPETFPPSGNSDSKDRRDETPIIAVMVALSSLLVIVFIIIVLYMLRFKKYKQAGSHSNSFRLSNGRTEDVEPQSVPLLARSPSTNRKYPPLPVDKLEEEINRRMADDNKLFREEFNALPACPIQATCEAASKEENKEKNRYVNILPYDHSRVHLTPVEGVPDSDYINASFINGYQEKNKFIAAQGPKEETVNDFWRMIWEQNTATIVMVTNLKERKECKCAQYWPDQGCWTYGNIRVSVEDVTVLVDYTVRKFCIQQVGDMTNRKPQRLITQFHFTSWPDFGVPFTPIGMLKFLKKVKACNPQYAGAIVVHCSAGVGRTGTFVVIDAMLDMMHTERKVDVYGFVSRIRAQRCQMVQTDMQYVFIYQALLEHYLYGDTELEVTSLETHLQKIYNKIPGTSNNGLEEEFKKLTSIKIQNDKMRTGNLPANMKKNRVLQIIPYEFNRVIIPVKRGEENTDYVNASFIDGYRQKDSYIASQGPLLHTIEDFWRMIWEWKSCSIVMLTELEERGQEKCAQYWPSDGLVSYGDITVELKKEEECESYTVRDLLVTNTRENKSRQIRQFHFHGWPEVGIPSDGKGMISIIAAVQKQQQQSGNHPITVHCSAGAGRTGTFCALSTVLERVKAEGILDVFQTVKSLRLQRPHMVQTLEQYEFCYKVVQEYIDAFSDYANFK
# Outline: as §1
# [7] = target: VHR (Homo sapiens, UniProt P51452); assay: PTP-catalyzed pNPP hydrolysis, VHR; type: biochemical
# VHR, sequence (P51452 whole entry, species assumed): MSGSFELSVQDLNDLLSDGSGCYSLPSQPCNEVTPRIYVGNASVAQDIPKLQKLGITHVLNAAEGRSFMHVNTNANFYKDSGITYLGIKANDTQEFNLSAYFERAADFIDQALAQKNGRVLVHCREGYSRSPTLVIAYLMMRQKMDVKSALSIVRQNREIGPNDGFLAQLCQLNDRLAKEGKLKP
# Outline: as §1
# [8] = target: SHP1 (Homo sapiens, UniProt P29350); assay: PTP-catalyzed pNPP hydrolysis, SHP1; type: biochemical
# SHP1, sequence (P29350 whole entry): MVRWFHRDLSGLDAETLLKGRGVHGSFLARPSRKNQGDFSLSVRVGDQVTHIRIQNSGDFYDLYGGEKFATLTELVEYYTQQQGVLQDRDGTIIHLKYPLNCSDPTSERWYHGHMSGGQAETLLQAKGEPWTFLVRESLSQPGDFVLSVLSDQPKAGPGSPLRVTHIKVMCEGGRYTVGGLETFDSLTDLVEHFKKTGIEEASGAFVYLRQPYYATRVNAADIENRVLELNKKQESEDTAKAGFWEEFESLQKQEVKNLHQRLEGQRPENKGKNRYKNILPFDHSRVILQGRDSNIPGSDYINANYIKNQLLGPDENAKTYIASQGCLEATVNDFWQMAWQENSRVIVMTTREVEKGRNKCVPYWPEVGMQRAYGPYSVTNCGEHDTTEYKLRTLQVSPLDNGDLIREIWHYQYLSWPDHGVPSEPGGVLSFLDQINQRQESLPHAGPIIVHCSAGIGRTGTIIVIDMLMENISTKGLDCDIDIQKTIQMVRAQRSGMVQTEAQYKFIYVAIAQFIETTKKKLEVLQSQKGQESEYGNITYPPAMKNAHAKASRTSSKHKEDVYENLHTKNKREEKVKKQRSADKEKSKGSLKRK
# Outline: as §1
# [9] = target: T3, Lyp (Homo sapiens, UniProt Q9Y2R2); assay: PTP-catalyzed pNPP hydrolysis, Lyp; type: biochemical
# T3 sequence (Q9Y2R2 1-807): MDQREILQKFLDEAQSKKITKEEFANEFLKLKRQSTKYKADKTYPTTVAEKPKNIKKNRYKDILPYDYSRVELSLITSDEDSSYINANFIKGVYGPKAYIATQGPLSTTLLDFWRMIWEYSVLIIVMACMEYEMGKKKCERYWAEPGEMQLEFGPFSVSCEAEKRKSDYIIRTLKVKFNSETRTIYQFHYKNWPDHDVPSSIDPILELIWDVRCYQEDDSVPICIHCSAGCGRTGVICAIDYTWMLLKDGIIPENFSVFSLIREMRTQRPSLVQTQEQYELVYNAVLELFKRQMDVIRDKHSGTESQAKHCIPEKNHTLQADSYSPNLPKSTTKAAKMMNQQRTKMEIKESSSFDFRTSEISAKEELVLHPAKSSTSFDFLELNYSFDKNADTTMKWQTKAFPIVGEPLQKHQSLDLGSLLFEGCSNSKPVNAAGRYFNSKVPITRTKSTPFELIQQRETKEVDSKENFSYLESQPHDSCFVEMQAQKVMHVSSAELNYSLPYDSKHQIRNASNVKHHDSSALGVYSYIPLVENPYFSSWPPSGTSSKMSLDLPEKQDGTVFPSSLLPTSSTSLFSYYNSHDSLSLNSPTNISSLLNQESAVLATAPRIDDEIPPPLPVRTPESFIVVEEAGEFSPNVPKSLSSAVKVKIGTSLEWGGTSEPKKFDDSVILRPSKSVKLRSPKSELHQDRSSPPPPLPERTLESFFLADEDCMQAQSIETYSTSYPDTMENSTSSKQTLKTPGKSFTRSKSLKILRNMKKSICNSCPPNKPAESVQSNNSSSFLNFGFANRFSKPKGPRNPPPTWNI
# Outline: as §1
# [10] = test system: SHP2/E76K-expressing hematopoietic progenitors; type: cell-based; conditions: 2 µM for 24 hours, GM-CSF 1 ng/mL, [3H] thymidine
# Outline: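 Transduced, EGFP-sorted bone marrow low-density mononuclear cells (empty vector, wild-type SHP2 or SHP2/E76K) were serum- and growth factor-starved for 6 h. They were then cultured in complete medium with GM-CSF 1 ng/mL, with DMSO or 2 µM test compound, for 24 h. Cells were pulsed with [3H]thymidine to measure proliferation. Two independent experiments, cultures in triplicate.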
smiles,measurement,setting,value
"C=C/C(=C/C(=O)C[C@H](C)C[C@@H](C)CC[C@H](O)[C@H](C)C(=O)C[C@@H](O)[C@H](C)[C@@H](C)OC(=O)C[C@@H](O)C1=C(C)C(=O)OC1=O)CC [TTN, tautomycetin]",concentration inhibiting human primary T-cell tyrosine phosphorylation,[1],1 µg/mL and 1.65 µM
same,effect on ERK1/2 hyperactivation in SHP2/E76K-expressing cells,[2],effectively inhibited
same,effect on GM-CSF induced ERK1/2 activation,[2],abrogated
same,IC50,[3],> 50 µM
same,inhibition of PP1,[4],low nM range
same,IC50,[5],> 50 µM
same,IC50,[6],> 50 µM
same,IC50,[7],> 50 µM
same,IC50,[8],14.6 ± 1.1 µM
same,IC50,[9],20 ± 2 µM
same,effect on proliferation of SHP2/E76K-expressing progenitors,[10],effectively reduced
